# Source: PMC7078523 (Saudi Pharmaceutical Journal : SPJ, 2020)
# Columns and labels:
# In-vitro release study = assay type: physicochemical
# [1] = cited from earlier work
# [2] = Phase solubility study of GRI with β-CD, NS2 and NS3; assay type: physicochemical; conditions: distilled water
# In-vivo bioavailability = test: In-vivo bioavailability; parameters: species or system rats; conditions: male, albino, rat, plasma, po, 15 mg/kg
# Method in brief: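 Fasted male albino rats (300±25 g), 7 per group, single oral 15 mg/kg as 1 ml aqueous suspension by feeding tube with 10 ml water. Orbital sinus blood into heparin at 0–48 h; plasma stored at -80 °C. Acetonitrile protein precipitation, propranolol internal standard, LC-MS/MS over 10–6000 ng/mL. Non-compartmental parameters per rat; AUC0-48 by log-linear trapezoidal rule, kel from terminal slope, t1/2 = 0.693/kel.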
"GRI cumulative percent released/dissolved after 2 hrs (In-vitro release study; 0.1 N HCl (pH 1.2), 37 °C, 50 rpm) [%]",GRI cumulative percent released/dissolved after 7 h (In-vitro release study; 2 h 0.1 N HCl then 5 hrs phosphate buffer pH 7.4) [%],Dissolution efficiency (%D.E.) (In-vitro release study; after 7 hrs) [%],Best fitted release kinetics model (In-vitro release study; highest correlation coefficient (R^2)),solubility [2] [µM],AUC(0-t) (In-vivo bioavailability) [ng·h/mL],Cmax (In-vivo bioavailability) [ng/mL],Tmax (In-vivo bioavailability) [h],half-life (In-vivo bioavailability) [h],k el (In-vivo bioavailability) [s⁻¹],Compound,"Biopharmaceutics Classification System (BCS) class ([1]; ref Amidon et al., 1995)","log P (octanol/water) ([1]; ref Arida et al., 2007)","Aqueous solubility ([1]; physiological pH, ref Swaminathan et al., 2007)"
21.81 ± 0.07,27.43 ± 0.32,23.87,Higuchi release kinetics model,~35,22500,1810,2,20,1.03e-05,"COC1=CC(=O)C[C@@H](C)[C@]12Oc1c(Cl)c(OC)cc(OC)c1C2=O [GRI, Griseofulvin]",class II,2.15,
,,,,,,,,,,CCC(C)n1ncn(-c2ccc(N3CCN(c4ccc(OCC5COC(Cn6cncn6)(c6ccc(Cl)cc6Cl)O5)cc4)CC3)cc2)c1=O (stereo not shown) [itraconazole],,,about 1 ng mL^−1
